Blank lines part the entries; values can stand above or below the compound they belong to.
Tests used:
[1] = tested on: RAW264.7 cells; assay: MTT cytotoxicity on RAW264.7 cells; type: cell-based; details: for cytotoxicity in RAW 264.7 cells: without laser
Method in brief: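 RAW264.7 cells seeded at 5 × 10^3/well, grown 24 h, then exposed to preparations across a concentration series. After 4 h, only the laser groups were irradiated (650 nm); all cells were incubated a further 20 h, and viability was read by MTT.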

[2] = molecular target: T1, human MMP-2 (Homo sapiens, UniProt P08253); assay: MMP-2 responsiveness; type: biochemical; details: human MMP-2, 4 and 24 h, 37 °C, MALDI-TOF-MS
T1 sequence (P08253 110-660): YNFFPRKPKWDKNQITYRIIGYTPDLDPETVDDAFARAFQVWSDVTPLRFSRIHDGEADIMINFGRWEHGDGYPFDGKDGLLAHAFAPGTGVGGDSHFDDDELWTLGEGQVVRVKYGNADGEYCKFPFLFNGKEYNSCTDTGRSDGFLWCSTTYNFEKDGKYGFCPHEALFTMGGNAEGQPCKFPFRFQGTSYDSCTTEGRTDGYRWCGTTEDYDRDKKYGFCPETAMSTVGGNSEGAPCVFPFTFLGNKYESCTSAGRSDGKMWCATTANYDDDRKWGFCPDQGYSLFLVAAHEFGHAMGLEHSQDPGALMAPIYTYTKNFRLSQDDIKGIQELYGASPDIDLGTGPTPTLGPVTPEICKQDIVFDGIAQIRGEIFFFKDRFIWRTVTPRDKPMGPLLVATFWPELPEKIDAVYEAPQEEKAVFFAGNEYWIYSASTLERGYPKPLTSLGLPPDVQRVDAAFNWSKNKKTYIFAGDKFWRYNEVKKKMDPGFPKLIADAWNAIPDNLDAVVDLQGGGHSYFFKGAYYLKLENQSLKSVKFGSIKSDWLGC

[3] = tested on: 4T1 cells; assay: Cellular uptake by flow cytometry and fluorescence microscopy; type: cell-based, murine; details: flow cytometry, Ce6 5 μg/mL
Method in brief: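 4T1 cells (1 × 10^5/well) grown to 80% confluency, exposed to formulations in serum-free 1640 medium at equal Ce6 (5 μg/mL) for 1, 4 or 12 h, then analysed by flow cytometry (n = 3). For microscopy, cells (2 × 10^5/well) on coverslips grown 36 h to 60% confluency, treated likewise, washed with cold PBS, fixed, DAPI-stained (1 μg/ml, 5 min) and imaged.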

[4] = DLS size, PDI and zeta potential of nanoparticles; type: physicochemical; details: without dBET6
[5] = tested on: BALB/c nude mice bearing primary tumors of breast cancer; assay: Biodistribution after intravenous injection; type: in vivo; details: 24 h post intravenous injection, ex vivo
Method in brief: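 Tumour-bearing BALB/c nude mice, tumours about 200 mm3 roughly 14 days after cell injection, randomised into four groups (n = 4). Ce6-labelled formulations were given intravenously and imaged on IVIS at 1, 2, 4, 8, 12 and 24 h. At 24 h animals were sacrificed; tumours and major organs were imaged ex vivo, fluorescence semi-quantified, then fixed and frozen-sectioned for imaging.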

[6] = tested on: 4T1 cells; assay: Wound healing assay; type: cell-based, murine; details: 24 h, cell motility = 1 - wound area at 24 h/wound area at 0 h
Method in brief: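 4T1 monolayers in 12-well plates at 80% confluency were scratched with a 10 μL tip and washed three times with cold PBS, then treated with formulations. Laser groups were irradiated after 4 h. At 24 h, cells were fixed, stained with 0.1% crystal violet, and the scratched area imaged by inverted microscope.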

[7] = tested on: BALB/c nude mice bearing breast cancer; assay: Tumor retention after intra-tumoral injection; type: in vivo; details: 48 h post intra-tumoral injection, ex vivo
Method in brief: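 Breast-tumour-bearing BALB/c nude mice received formulations intratumorally. IVIS fluorescence imaging at 5 min and 4, 8, 12, 24, 36 and 48 h post-injection. Tumours and major organs were imaged ex vivo, then fixed, dehydrated and frozen-sectioned for fluorescence imaging.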

[8] = tested on: mice bearing 4T1-Luc brain-metastatic tumor; assay: Brain accumulation in brain-metastasis model; details: ex vivo, 8 h post intravenous injection
Method in brief: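 Brain-metastasis model: 4T1-Luc cells (5 × 10^3) implanted stereotactically into right hippocampus. After 10 days, grouped by bioluminescence intensity (n = 4). Formulations given intravenously; IVIS fluorescence imaging at 1, 2, 4 and 8 h. At 8 h, mice sacrificed; brains and major organs imaged ex vivo for fluorescence.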

Compound: Cc1sc2c(c1C)C(c1ccc(Cl)cc1)=N[C@@H](CC(=O)NCCCCCCCCNC(=O)COc1cccc3c1C(=O)N(C1CCC(=O)NC1=O)C3=O)c1nnc(C)n1-2 (stereo partly shown) [dBET6, reference compound]
influence on cell viability of RAW264.7 cells ([1]; dBET6 0.25 μg/mL): no influence on cell viability

molecular mass change after incubation with MMP-2 [2]: no significant change in molecular mass
Compound: Ce6-FFRFKGPGLLAGC-PEG-DSPE [CFPD]
fluorescence signal relative to free Ce6 (cellular uptake) ([3]; 1 h): 5.71 fold
fluorescence signal relative to free Ce6 (cellular uptake) ([3]; 4 h): 3.73 fold
fluorescence signal relative to free Ce6 (cellular uptake) ([3]; 12 h): 3.10 fold
cytotoxicity in RAW 264.7 cells [1]: negligible cytotoxicity
size of self-assembled nanoparticles [4]: around 90 nm

Compound: Ce6-FFRFKGPLGLAGC-PEG-DSPE [CFMPD]
molecular mass change after incubation with MMP-2 [2]: distinct new peaks belonging to the post-enzymatic fragmentation
fluorescence signal relative to free Ce6 (cellular uptake) ([3]; 1 h): 6.53 fold
fluorescence signal relative to free Ce6 (cellular uptake) ([3]; 4 h): 4.13 fold
fluorescence signal relative to free Ce6 (cellular uptake) ([3]; 12 h): 3.64 fold
cytotoxicity in RAW 264.7 cells [1]: negligible cytotoxicity
tumor fluorescent signal, fold higher than CFPD [5]: 1.22 fold
tumor fluorescent signal, fold higher than CPD [5]: 1.71 fold
cell mobility (wound healing) [6]: 37.0%
tumor fluorescence intensity, fold stronger than CFPD [7]: 1.72 fold
brain fluorescence, fold stronger than CFPD [8]: 1.46 fold
brain fluorescence, fold stronger than CPD [8]: 2.04 fold
brain fluorescence, fold stronger than Ce6 [8]: 2.43 fold
size of self-assembled nanoparticles [4]: around 90 nm

Compound: Ce6-PEG3400-DSPE [CPD]
cytotoxicity in RAW 264.7 cells [1]: negligible cytotoxicity
size of self-assembled nanoparticles [4]: around 90 nm

From paper PMC11607387 (Nature Communications, 2024)
